Experimental data pooled from the literature.
Lines come from different studies, so protocols differ. pEC50, pIC50: −log10 of the molar value. In brackets after ≈: the same amount, converted by molar mass.

For `COc1cc(OC)c(OC)cc1C=C1Oc2ccccc2C1=O`, the inhibition was 30% (Streptococcus mutans; microbial growth; UA159; 50 µM).
`C[Si](C)(C)c1cc(C(=O)[C@H](Cc2ccccc2)NC(=O)[C@H](Cc2ccccc2)NC(=O)N2CCOCC2)no1` (single isomer, unassigned) has a pIC50 of < 4.19 (Leishmania infantum; parasite growth; intracellular, amastigote).
`CCCCCCC/C=C/C(=O)N1C(=O)/C(=C(\O)c2ccccc2)C(=O)C1CC(C)C` (centres unmarked) has an MIC of > 200 µg/mL (Stenotrophomonas maltophilia; microbial growth; ATCC13637).
The inhibition zone of `CC(=O)C1=C(C)N2NC(c3ccccc3O)N(C(Cc3c[nH]c4ccccc34)C(=O)O)C2=NC1c1ccc(Cl)cc1` (centres unmarked) is reported as 18 mm (Streptococcus pyogenes; microbial growth; ATCC19615; 10 µg/mL, 24 h).
The pIC50 of `CCCCCCCCCCCCCCCCC#CC(=O)O` is reported as 4.93 (Leishmania infantum; parasite growth; mouse Splenocyte; 72 h, intracellular, amastigote).
`CCOC(=O)C1=C(C)N2NC(c3ccccc3O)N(C(Cc3c[nH]c4ccccc34)C(=O)O)C2=NC1c1ccc(Cl)cc1` (centres unmarked) gave an inhibition zone of 18 mm (Streptococcus pyogenes; microbial growth; ATCC19615; 10 µg/mL, 24 h).
For `Fc1ccc(NCc2c(-c3ccccn3)nc3ccccn23)cc1`, the pIC50 was < 4.19 (Leishmania infantum; parasite growth; intracellular, amastigote).
For `O=C(O)CN1C(=O)/C(=C/c2ccc(-c3ccc(N(c4ccccc4)c4ccccc4)cc3)cc2)SC1=S`, the MBC was > 1000 µg/mL (Streptococcus mutans; microbial killing, broth dilution; ATCC25175).
`Fc1ccc(Nc2c(-c3ccccn3)nc3ccccn23)nc1` gave a pEC50 of < 4.20 (Leishmania infantum; parasite growth; 5 days, intracellular, amastigote).
`O=C(O)CN1C(=O)/C(=C/c2c3ccccc3c(-c3ccc(N(c4ccccc4)c4ccccc4)cc3)c3ccccc23)SC1=S` has an MBC of > 1000 µg/mL (Streptococcus pyogenes; microbial killing, broth dilution; ATCC19615).
For `CCCCC(=O)N1C(=O)/C(=C(/C)O)C(=O)C1CC(C)C` (centres unmarked), the MIC was > 200 µg/mL (Stenotrophomonas maltophilia; microbial growth; ATCC13637).
The pEC50 of `COc1ccc(-c2c(-c3ccccn3)nc3n2CCC3)cc1OC` is reported as 5.70 (Leishmania infantum; parasite growth; 5 days, intracellular, amastigote).
With `CCCCCCC/C=C/C(=O)N1C(=O)/C(=C(/C)O)C(=O)C1Cc1ccc(O)cc1` (centres unmarked) the MIC was 100 µg/mL (≈ 250 µM) (Stenotrophomonas maltophilia; microbial growth; ATCC13637).
For `O=C1C(=Cc2ccccc2)Oc2ccccc21`, the inhibition was 80% (Streptococcus mutans; microbial growth; UA159; 50 µM).
`CC(=O)C1=C(C)N2NC(c3ccccc3O)N(C(C)C(=O)O)C2=NC1c1ccc(Cl)cc1` (centres unmarked) gave an inhibition zone of 17 mm (Streptococcus pyogenes; microbial growth; ATCC19615; 15 µg/mL, 24 h).
`O=C(N[C@@H](Cc1ccccc1)C(=O)c1ncc(-c2ccccc2)s1)[C@H](Cc1ccccc1)NC(=O)N1CCOCC1` gave a pIC50 of 4.49 (Leishmania infantum; parasite growth; intracellular, amastigote).
For `CC(C(=O)O)N1C2=NC(c3ccc(Cl)cc3)C3=C(OC(C)(C)OC3=O)N2NC1(C)c1ccccc1O` (centres unmarked), the inhibition zone was 22 mm (Streptococcus pyogenes; microbial growth; ATCC19615; 15 µg/mL, 24 h).
`O=C1NC(=S)N/C1=C\c1c2ccccc2c(-c2ccc(N(c3ccccc3)c3ccccc3)cc2)c2ccccc12` gave an MBC of > 1000 µg/mL (Streptococcus pyogenes; microbial killing, broth dilution; ATCC19615).
The MIC of `CCCCCCC/C=C/C(=O)N1C(=O)/C(=C(\O)c2ccc(F)cc2)C(=O)C1CC(C)C` (centres unmarked) is reported as 50 µg/mL (≈ 116 µM) (Stenotrophomonas maltophilia; microbial growth; ATCC13637).
`COc1ccc2nc(-c3ccccn3)c(Nc3ccc(F)cc3)n2c1` has a pIC50 of 5.67 (Leishmania infantum; parasite growth; intracellular, amastigote).
The inhibition zone of `N#Cc1c(-c2ccc(Cl)cc2)nc2n(c1=O)NC(c1ccccc1O)N2C(Cc1c[nH]c2ccccc12)C(=O)O` (centres unmarked) is reported as 34 mm (Streptococcus pyogenes; microbial growth; ATCC19615; 15 µg/mL, 24 h).
The MBC of `O=C1NC(=S)S/C1=C\c1c2ccccc2c(-c2ccc(N(c3ccccc3)c3ccccc3)cc2)c2ccccc12` is reported as > 1000 µg/mL (Streptococcus mutans; microbial killing, broth dilution; ATCC25175).
For `CN(c1ccc(F)cc1)c1c(-c2ccccn2)nc2ccccn12`, the pEC50 was 6.00 (Leishmania infantum; parasite growth; 5 days, intracellular, amastigote).
For `O=C(N[C@@H](Cc1ccccc1)C(=O)c1cc(-c2ccccc2)no1)[C@H](Cc1ccccc1)NC(=O)N1CCOCC1` (mixture of isomers), the pIC50 was < 4.19 (Leishmania infantum; parasite growth; intracellular, amastigote).
The MIC of `O=C(O)CN1C(=O)/C(=C/c2ccc(-c3ccc(N(c4ccccc4)c4ccccc4)cc3)c3ccccc23)NC1=S` is reported as > 1000 µg/mL (Streptococcus pyogenes; microbial growth, broth dilution; ATCC19615).
For `O=C(N[C@@H](Cc1ccccc1)C(=O)c1cn(COCc2ccccc2)nn1)[C@H](Cc1ccccc1)NC(=O)N1CCOCC1`, the pIC50 was < 4.19 (Leishmania infantum; parasite growth; intracellular, amastigote).
The pIC50 of `Cc1ccc2nc(-c3ccccc3)c(CNc3cccc(C(F)(F)F)c3)n2c1` is reported as 4.49 (Leishmania infantum; parasite growth; intracellular, amastigote).
With `CCOC(=O)C1=C(C)N2NC(C)(c3ccccc3O)N(C(Cc3c[nH]c4ccccc34)C(=O)O)C2=NC1c1ccc(Cl)cc1` (centres unmarked) the inhibition zone was 31 mm (Streptococcus pyogenes; microbial growth; ATCC19615; 15 µg/mL, 24 h).
`c1ccc(-c2nc3n(c2-c2ccncc2)CCC3)nc1` has a pEC50 of < 4.20 (Leishmania infantum; parasite growth; 5 days, intracellular, amastigote).
The inhibition zone of `CC1(c2ccccc2O)Nn2c(nc(-c3ccc(Cl)cc3)c(C#N)c2=O)N1C(Cc1c[nH]c2ccccc12)C(=O)O` (centres unmarked) is reported as 32 mm (Streptococcus pyogenes; microbial growth; ATCC19615; 15 µg/mL, 24 h).
With `O=C1NC(=S)N/C1=C\c1ccc(-c2ccc(N(c3ccccc3)c3ccccc3)cc2)c2ccccc12` the MIC was > 1000 µg/mL (Streptococcus pyogenes; microbial growth, broth dilution; ATCC19615).
`O=C(N[C@H](CCc1ccccc1)C(=O)c1cc(Cc2ccccc2)on1)[C@H](Cc1ccccc1)NC(=O)N1CCOCC1` gave a pIC50 of < 4.19 (Leishmania infantum; parasite growth; intracellular, amastigote).
`CC(C)CN(c1ccc(F)cc1)c1c(-c2ccccn2)nc2ccccn12` gave a pEC50 of 6.10 (Leishmania infantum; parasite growth; 5 days, intracellular, amastigote).
The MIC of `O=C1NC(=S)N/C1=C\c1ccc(-c2ccc(N(c3ccccc3)c3ccccc3)cc2)cc1` is reported as > 1000 µg/mL (Streptococcus mutans; microbial growth, broth dilution; ATCC25175).
With `CCOC(=O)C1=C(C)N2NC(C)(c3ccccc3O)N(C(C)C(=O)O)C2=NC1c1ccc(Cl)cc1` (centres unmarked) the inhibition zone was 14 mm (Streptococcus pyogenes; microbial growth; ATCC19615; 10 µg/mL, 24 h).
